Bioassay records (PubChem BioAssay)
Lipid droplet: hepatic lipid droplet formation modulation. hit rate 0.4% among 240,000. AML12 mouse hepatocytes, oleate lipid droplets, BODIPY imaging. AID 1656. inhibition, % at 6.5 µM;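 active = lipid droplet intensity inhibited by at least 50%, with more than 500 cells counted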
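Material – AML12 mouse liver cells · Also added – oleate loading, 100 µM · Compound dosing – 6.5 µM single-point dosing · Times – overnight treatment with compound plus oleate · Measured by – fluorescence imaging, 20x objective, two fields per well · Read-out – percent inhibition of filter-corrected integrated lipid droplet intensity per well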
p-CIP stab down: p/CIP protein destabilization; Q05BA5; F442A p/CIP-EGFP cells, EGFP fluorescence, 16 h; decrease of EGFP signal, % at 10 µM; hit rate 0.01% among 290,000;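 active = EGFP signal decrease of at least 30% at 10 µM or well 3 SD below plate mean, unless failing retest; inactive = the rest, including hits failing retest or dose response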
CTSL1 counter: blocks F. hepatica cathepsin L1 in PFM18AAP counter-screen. inhibition, % at 5.96 µM. AID 1906. hit rate 0.49% among 300,000. recombinant F. hepatica cathepsin L1, Z-Leu-Arg-MCA fluorescence;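 active = inhibition above the mean of all tested compounds plus 3 SD, set per screening campaign, cut at about 17% in these data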
Arrestin-AP2 inh: blocks beta-arrestin peptide binding to AP2 adaptin; FITC-arrestin peptide / GST-AP2 beads, flow cytometry; AP2 beta2 appendage carries R879A mutation; inhibition, % at 10 µM; hit rate 0.31% among 340,000; AID 504490;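 active = inhibition above a set limit, near 3 SD of compounds lacking own fluorescence, cut at about 54% in these data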
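System: GST-AP2 R879A bound to glutathione beads, E. coli-expressed. Also added: 50 nM FITC-arrestin peptide. Schedule: compound with beads 12 min RT, then probe 1 h RT. Signal: bead flow cytometry, FITC channel. Read-out basis: percent response.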
Arr AP2 CP1: inhibitors of human beta-arrestin and AP2 interaction. shares compounds with Arrestin-AP2 inh. inhibition, % at 10 µM. GST-AP2 beads, FITC arrestin peptide binding, flow cytometry; GST-fused beta2-adaptin appendage, R879A mutant. hit rate 2% among 1,300;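 active = inhibition above a set limit, roughly 3 SD of non-fluorescent compound noise, cut at about 38% in these data; inactive = inhibition at or below that limit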;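 note: loss of bead fluorescence from 50 nM FITC arrestin peptide bound to appendage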
GST-FITC bead: counter-screen for beta-arrestin AP2 inhibitors: GST-GSH bead binding; shares compounds with Arrestin-AP2 inh; GST-fluorescein binding to GSH beads, fluorescence; inhibition, % at 10 µM; hit rate 2% among 1,300;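 active = inhibition above 50%, about 3 SD of the inhibition seen with non-fluorescent compounds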;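 note: fluorescein maleimide labelled GST captured on 4 micron glutathione beads; higher means more loss of bead fluorescence from quenching or blocked binding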
A number is an active result; 0 = inactive; ? = inconclusive; - = no result shown. A selection: hits, their analogues and other compounds. The true share with any hit is near 1%.

SMILES	Lipid droplet	p-CIP stab down	CTSL1 counter	Arrestin-AP2 inh	Arr AP2 CP1	GST-FITC bead
CN(C)S(=O)(=O)N1CCN(CC(=O)Nc2ccc(Br)cc2)CC1	0	0	0	0	-	-
O=C(c1ccccc1CCc1ccccc1)N1CCN(c2ccccn2)CC1	0	0	0	84.5	0	0
Cc1c(C(=O)NC(C)C)oc2c1-c1[nH]ncc1CC2	-	0	0	104.3	0	0
O=S(=O)(CCc1nc2ccccc2o1)c1ccc(Cl)c(Cl)c1	-	0	0	90.9	0	0
CCCc1nc2sc3c(c2c(=O)n1NC(=O)CCC(=O)OC)CCCC3	0	0	0	0	-	-
O=C(O)c1cc2nc(-c3ccccc3)cc(-c3ccccc3)n2n1	0	0	0	67.6	0	0
CC(C)(C)C(=O)Nc1cc(C(F)(F)F)ccc1N1CCOCC1	0	0	0	0	-	-
CN(C(=O)c1cccc(C#N)c1)c1nnc(-c2ccccn2)s1	0	0	0	0	-	-
Cc1c(NC(=O)c2ccc(N(C)S(=O)(=O)c3ccccc3)cc2)c(=O)n(-c2ccccc2)n1C	0	0	0	54	0	0
CC1=CCC(C(=O)O)(C(=O)N/N=C/c2cccs2)C(c2ccc(Cl)cc2)C1 (stereo not drawn)	0	0	0	0	-	-
C/C(=N\NC(=O)CNc1ccc(F)cc1)c1cc2ccccc2o1	0	0	0	64	0	0
Cc1cccc(C(=O)NCC(=O)OCC(=O)NC2CCCCC2)c1	-	-	-	0	-	-
O=C(CSc1nc2ccccc2nc1N1CCCC1)Nc1ccc(F)cc1	0	0	0	0	-	-
COC(=O)CNC(=O)Cc1c(C)n(C(=O)c2ccc(Cl)cc2)c2ccc(OC)cc12	0	0	0	0	-	-
Cc1cc(NC(=O)c2cc(-c3ccc(C)s3)nc3ccccc23)no1	-	0	0	103	0	0
CCCCNC(=O)C(=O)NCc1ccncc1	0	0	0	0	-	-
Cc1ccc(-n2nc3c(=O)n(C(C)C(=O)NCCCc4ccccc4)nc(C)c3c2C)cc1 (stereo not drawn)	0	0	0	0	-	-
CC1(C)Cc2c(C#N)c(N3CCCC3)nc(-c3ccco3)c2CO1	-	0	0	0	-	-
COc1ccc(Cl)cc1NC(=O)COC(=O)C1=NNC(=O)CC1	-	-	-	0	-	-
Cc1cc(S(=O)(=O)NC2CCCCC2)ccc1-n1cnnn1	0	0	0	0	-	-
Nc1ccc(CCc2nc3ccccc3o2)cc1	0	0	0	0	-	-
Nc1ccc(-c2cc3ccccc3oc2=O)cc1	0	0	0	0	-	-
CCn1nc(NS(=O)(=O)c2ccccc2)c2cc3cc(C)ccc3nc21	0	0	0	62	0	0
O=C(C1CCN(S(=O)(=O)c2cc(Cl)ccc2Cl)CC1)N1CCOCC1	0	0	0	56	0	0
Cc1cccc(NS(=O)(=O)c2ccc(C)c(C(=O)N(C)C3CCN(C)CC3)c2)c1	-	-	-	0	-	-
SMILES	Lipid droplet	p-CIP stab down	CTSL1 counter	Arrestin-AP2 inh	Arr AP2 CP1	GST-FITC bead
COc1ccc(Nc2nc(N)nc(CSCCO)n2)cc1	0	0	0	0	-	-
Cc1cc(NC(=O)c2cnn3c(C(F)F)cc(C4CC4)nc23)no1	0	0	0	0	-	-
Cc1cc(C(=O)CCl)c(C)n1-c1cccc([N+](=O)[O-])c1	0	0	0	62.2	0	0
CCc1ccc(OCC(=O)OC(C)C(=O)Nc2ccc(Cl)cn2)cc1 (stereo not drawn)	-	-	-	0	-	-
CCCCSc1ncnc2[nH]ncc12	0	0	0	64	0	0
COc1ccc(N2C(=O)CSC2c2ccc3c(c2)OCO3)cc1 (stereo not drawn)	0	0	0	61	0	0
Cc1ccc(OCc2cn3cccnc3n2)cc1	0	0	0	67	0	0
Nc1ncnc2oc(-c3ccco3)c(-c3ccco3)c12	0	0	0	0	-	-
Fc1ccccc1Cn1c2[n+](c3ccc(C(F)(F)F)cc31)CCCCC2	0	0	0	0	-	-
O=C(CCCC(=O)Nc1cccnc1)Nc1cccnc1	0	0	0	81.5	0	-
Cc1ccc(NC(=S)N(CCN(C)C)C(C)c2cccnc2)cc1 (stereo not drawn)	0	0	0	0	-	-
O=C(Cn1c(=O)[nH]c2ccccc2c1=O)Nc1ccc2c(c1)OCCO2	0	0	0	0	0	0
COc1ccc(S(=O)(=O)NC2CCCCC2)cc1-n1cnnn1	0	0	0	56	0	0
CCOc1ccc(C(=O)NC(=S)Nc2ncccc2C)cc1[N+](=O)[O-]	0	0	0	58.4	0	0
Cc1cc(C)cc(NC(=O)c2cccc3c2C(=O)N(C2CCCCC2)C3)c1	0	0	0	61.9	0	0
CNc1cccc2c1C(=O)c1ccccc1C2=O	0	0	0	67	0	0
COc1ccccc1Nc1nc2c(C)cccc2cc1C#N	-	0	0	57	0	0
COCCNc1nc2ccccc2nc1NS(=O)(=O)c1ccc(C)cc1C	0	0	0	105	0	0
COC(=O)[C@H](Cc1ccccc1)NC(=O)N1Cc2ccccc2C[C@H]1C(=O)OC	-	0	0	0	-	-
CC(C)c1nc2sc3c(NCc4ccco4)ncnc3c2c2c1COC(C)(C)C2	-	0	0	101.2	0	0
O=C(c1cnn2c(C(F)F)cc(-c3ccccc3)nc12)N1CCCc2ccccc21	0	0	0	0	0	0
Cc1ccc(NS(=O)(=O)c2ccc(-c3cnc(C4CC4)o3)cc2)c(C)c1	?	0	0	0	-	-
CCCc1nc(SCC(=O)Nc2nnc(CC)s2)c2c(=O)n(C)c(=O)n(C)c2n1	0	0	0	0	-	-
Cc1cc(C)cc(Cn2ncc(Cl)c(Cl)c2=O)c1	0	0	0	-	-	-
Cc1ccc(NC(=O)c2ccccc2[N+](=O)[O-])nc1	0	0	0	0	-	-
SMILES	Lipid droplet	p-CIP stab down	CTSL1 counter	Arrestin-AP2 inh	Arr AP2 CP1	GST-FITC bead
O=C(c1cc(-c2cccs2)on1)N1CCN(c2ccccc2)CC1	-	0	0	0	-	-
Cc1cc2ccccc2c(=O)n1CC(=O)Nc1ccc2c(c1)OCO2	0	0	0	0	-	-
Cn1c(=O)n(C)c2cc(N3CCCCC3)c(NC(=O)c3ccccc3)cc21	0	0	0	0	0	0
CCN(C[C@H]1N[C@@](Cc2ccccc2)(C(=O)OC)[C@H]2C(=O)N(Cc3ccccc3)C(=O)[C@@H]12)S(=O)(=O)c1ccc(-c2ccccc2)cc1	-	-	-	0	-	-
Cc1cc(C)c2sc(N(CCCN(C)C)C(=O)c3ccc(S(=O)(=O)N(C)C4CCCCC4)cc3)nc2c1	-	-	0	57	0	0
COc1ccc(CN(C)CC(=O)Nc2ccccc2C(F)(F)F)c(OC)c1	0	0	0	0	-	-
O=C(/C=C/c1ccccc1)NCCS(=O)(=O)N1CCN(c2ccccc2)CC1	-	-	0	54.6	0	0
CCOC(=O)C1=C(COC(=O)CC(C)c2ccccc2)NC(=O)NC1C (stereo not drawn)	-	-	-	0	0	0
O=C(c1cccnc1)N1CCN(Cc2ccc3c(c2)OCO3)CC1	0	0	0	0	-	-
